# Calls of active or inactive are those of the source. No cut-off for these calls is given here.
# Assays:
# Albumin [1] = biological target: T1, Albumin (Homo sapiens, UniProt P02768); experiment: Binding affinity to human serum albumin at 273 K by modified Stern-Volmer method; type: ADME; conditions: isolated protein
# Staphylococcus aureus [2] = experiment: Antibacterial activity against Staphylococcus aureus ATCC 25923 after 24 hrs by NCCLS two fold broth microdilution method; type: functional; conditions: ATCC 25923, 24 h
# How it was run: (§1)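 Two-fold serial broth microdilution in 96-well plates following NCCLS. Compounds were dissolved in DMSO as stocks, then diluted in Mueller–Hinton broth to final concentrations of 0.5–512 µg/mL. Plates were inoculated and incubated at 37 °C for 24 h, with growth read visually and spectrophotometrically. MIC was taken as the lowest concentration giving complete growth inhibition. Run in triplicate, with a DMSO-plus-inoculum solvent control.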
# Calf thymus DNA [3] = experiment: Inhibition of neutral red binding to calf thymus DNA up to 0.48 10^-5 mol/L by UV-vis absorption spectra analysis; type: nucleic-acid assay; conditions: Bos taurus
# Bacillus subtilis [4] = experiment: Antibacterial activity against Bacillus subtilis ATCC 21216 after 24 hrs by NCCLS two fold broth microdilution method; type: functional; conditions: ATCC 21216, 24 h; how it was run: as §1
# Albumin [5] = biological target: T1, Albumin; experiment: Binding affinity to human serum albumin assessed as quenching constant at 293 K by fluorescence spectroscopic analysis; type: ADME; conditions: isolated protein
# How it was run: (§2)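 Intrinsic fluorescence of HSA (single Trp-214, emission peak 348 nm) was recorded with increasing compound concentration at several temperatures. Quenching data were fitted to the Stern-Volmer equation F0/F = 1 + KSV[Q] = 1 + Kqτ0[Q] to give KSV, and Kq was derived via τ0.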
# Staphylococcus aureus [6] = experiment: Potency index, ratio of norfloxacin MIC to compound MIC for Staphylococcus aureus ATCC 25923; type: functional
# Escherichia coli = experiment: Antibacterial activity against Escherichia coli ATCC 8099 after 24 hrs by NCCLS two fold broth microdilution method; type: functional; conditions: ATCC 8099, 24 h
# How it was run: as §1, with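 “NCCLS.” for “NCCLS. Compounds were dissolved in DMSO as stocks, then diluted in Mueller–Hinton broth to final concentrations of 0.5–512 µg/mL.”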
# Albumin [7] = biological target: T1, Albumin; experiment: Binding affinity to human serum albumin assessed as Gibbs free energy change at 313 K by van't Hoff plot analysis; type: ADME; conditions: isolated protein
# Albumin [8] = biological target: T1, Albumin; experiment: Binding affinity to human serum albumin at 313 K by scatchard plot analysis; type: ADME; conditions: isolated protein
# Staphylococcus aureus [9] = experiment: Potency index, ratio of Chloromycin MIC to compound MIC for Staphylococcus aureus ATCC 25923; type: functional
# Albumin [10] = biological target: T1, Albumin; experiment: Binding affinity to human serum albumin assessed as Stern-Volmer quenching constant at 273 K by fluorescence spectroscopic analysis; type: ADME; conditions: isolated protein; how it was run: as §2
# Albumin [11] = biological target: T1, Albumin; experiment: Binding affinity to human serum albumin assessed as Gibbs free energy change at 293 K by van't Hoff plot analysis; type: ADME; conditions: isolated protein
# Salmonella typhi [12] = experiment: Antibacterial activity against Bacillus typhi after 24 hrs by NCCLS two fold broth microdilution method; type: functional, Salmonella enterica subsp. enterica serovar Typhi; conditions: Salmonella enterica
# How it was run: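 Two-fold serial broth microdilution per NCCLS. DMSO stocks diluted in Mueller–Hinton broth to 512, 256, 128, 64, 32, 16, 8, 4, 2, 1, 0.5 µg/mL. Chloromycin and norfloxacin as reference drugs; DMSO with inoculum, no drug, as solvent control. Incubation 37 °C for 24 h. Growth read visually and spectrophotometrically. MIC is the lowest concentration completely inhibiting growth; triplicate.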
# Albumin [13] = biological target: T1, Albumin; experiment: Binding affinity to human serum albumin assessed as change in enthalpy at 273 K by van't Hoff plot analysis; type: ADME; conditions: isolated protein
# Albumin [14] = biological target: T1, Albumin; experiment: Binding affinity to human serum albumin at 313 K by modified Stern-Volmer method; type: ADME; conditions: isolated protein
# Calf thymus DNA [15] = experiment: Binding affinity to calf thymus DNA assessed as increase in maximum absorption by UV-vis absorption spectra analysis; type: nucleic-acid assay; conditions: Bos taurus
# How it was run: (§3)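 Calf thymus DNA was held at a fixed concentration and titrated with increasing amounts of compound. UV-vis absorption spectra were recorded, following the DNA absorption maximum at 260 nm.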
# Pseudomonas aeruginosa [16] = experiment: Antibacterial activity against Pseudomonas aeruginosa ATCC 27853 after 24 hrs by NCCLS two fold broth microdilution method; type: functional; conditions: ATCC 27853, 24 h
# How it was run: as §1, with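 “NCCLS.” for “NCCLS. Compounds were dissolved in DMSO as stocks, then diluted in Mueller–Hinton broth to final concentrations of 0.5–512 µg/mL.”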
# Cyberlindnera jadinii = experiment: Antifungal activity against Candida utilis after 24 hrs by NCCLS two fold broth microdilution method; type: functional; conditions: Williopsis jadinii
# How it was run: (§4)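 Two-fold serial microdilution following NCCLS. A spore suspension in sterile distilled water was prepared from one-day-old cultures grown on Sabouraud agar and adjusted to a final 1–5 × 10^3 spores/mL. DMSO stocks were diluted in RPMI 1640 to eleven concentrations (0.5–512 µg/mL), inoculated and held at 35 °C for 24 h. Growth was read visually and spectrophotometrically, MIC was the lowest concentration with complete inhibition, and runs were in triplicate.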
# Albumin [17] = biological target: T1, Albumin; experiment: Binding affinity to human serum albumin assessed as Stern-Volmer quenching constant at 293 K by fluorescence spectroscopic analysis; type: ADME; conditions: isolated protein; how it was run: as §2
# Bacillus = experiment: Antibacterial activity against Bacillus proteus ATCC 13315 after 24 hrs by NCCLS two fold broth microdilution method; type: functional; conditions: ATCC 13315, 24 h; how it was run: as §1
# Albumin [18] = biological target: T1, Albumin; experiment: Binding affinity to human serum albumin assessed as Gibbs free energy change at 273 K by van't Hoff plot analysis; type: ADME; conditions: isolated protein
# Albumin [19] = biological target: T1, Albumin; experiment: Binding affinity to human serum albumin assessed as quenching constant at 313 K by fluorescence spectroscopic analysis; type: ADME; conditions: isolated protein; how it was run: as §2
# Bacillus subtilis [20] = experiment: Potency index, ratio of Chloromycin MIC to compound MIC for Bacillus subtilis ATCC 21216; type: functional
# Albumin [21] = biological target: T1, Albumin; experiment: Binding affinity to human serum albumin assessed as quenching constant at 273 K by fluorescence spectroscopic analysis; type: ADME; conditions: isolated protein; how it was run: as §2
# Micrococcus luteus = experiment: Antibacterial activity against Micrococcus luteus ATCC 4698 after 24 hrs by NCCLS two fold broth microdilution method; type: functional; conditions: NCTC 2665, 24 h; how it was run: as §1
# Pseudomonas aeruginosa [22] = experiment: Potency index, ratio of Chloromycin MIC to compound MIC for Pseudomonas aeruginosa ATCC 27853; type: functional
# Albumin [23] = biological target: T1, Albumin; experiment: Binding affinity to human serum albumin at 273 K by scatchard plot analysis; type: ADME; conditions: isolated protein
# Albumin [24] = biological target: T1, Albumin; experiment: Binding affinity to human serum albumin at 293 K by scatchard plot analysis; type: ADME; conditions: isolated protein
# Pichia norvegensis = experiment: Antifungal activity against Candida mycoderma after 24 hrs by NCCLS two fold broth microdilution method; type: functional
# Albumin [25] = biological target: T1, Albumin; experiment: Binding affinity to human serum albumin assessed as change in entropy at 273 K by van't Hoff plot analysis; type: ADME; conditions: isolated protein
# Calf thymus DNA [26] = experiment: Binding affinity to calf thymus DNA by UV-vis absorption spectra analysis; type: nucleic-acid assay; conditions: Bos taurus; how it was run: as §3
# Saccharomyces cerevisiae = experiment: Antifungal activity against Saccharomyces cerevisiae after 24 hrs by NCCLS two fold broth microdilution method; type: functional; how it was run: as §4
# Candida albicans = experiment: Antifungal activity against Candida albicans ATCC 76615 after 24 hrs by NCCLS two fold broth microdilution method; type: functional; conditions: ATCC 76615, 24 h; how it was run: as §4
# Albumin [27] = biological target: T1, Albumin; experiment: Binding affinity to human serum albumin by fluorescence spectroscopic analysis; type: ADME; conditions: isolated protein
# Albumin [28] = biological target: T1, Albumin; experiment: Binding affinity to human serum albumin assessed as Stern-Volmer quenching constant at 313 K by fluorescence spectroscopic analysis; type: ADME; conditions: isolated protein; how it was run: as §2
# Calf thymus DNA [29] = experiment: Binding affinity to calf thymus DNA assessed as hypochromic effect up to 1.6 10^-5 mol/L by UV-vis absorption spectra analysis; type: nucleic-acid assay; conditions: Bos taurus; how it was run: as §3
# Calf thymus DNA [30] = experiment: Binding affinity to calf thymus DNA assessed as hyperchromic effect up to 1.6 10^-5 mol/L by UV-vis absorption spectra analysis; type: nucleic-acid assay; conditions: Bos taurus; how it was run: as §3
# Albumin [31] = biological target: T1, Albumin; experiment: Binding affinity to human serum albumin at 293 K by modified Stern-Volmer method; type: ADME; conditions: isolated protein
# Staphylococcus aureus [32] = experiment: Antibacterial activity against methicillin-resistant Staphylococcus aureus N315 after 24 hrs by NCCLS two fold broth microdilution method; type: functional; conditions: N315, 24 h
# How it was run: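 Two-fold serial broth microdilution per NCCLS. Chloromycin and norfloxacin as reference drugs; DMSO with inoculum, no drug, as solvent control. Incubation 37 °C for 24 h. Growth read visually and spectrophotometrically. MIC is the lowest concentration completely inhibiting growth; triplicate.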
# Albumin [33] = biological target: T1, Albumin; experiment: Binding affinity to human serum albumin up to 1.6 10^-5 mol/L by UV-vis absorption spectra analysis; type: ADME; conditions: isolated protein
# Aspergillus flavus [34] = experiment: Antifungal activity against Aspergillus flavus after 24 hrs by NCCLS two fold broth microdilution method; type: functional; how it was run: as §4
# Aspergillus flavus [35] = experiment: Potency index, ratio of Fluconazole MIC to compound MIC for Aspergillus flavus; type: functional
# Salmonella typhi [36] = experiment: Potency index, ratio of Chloromycin MIC to compound MIC for Bacillus typhi; type: functional, Salmonella enterica subsp. enterica serovar Typhi
# T1 sequence (P02768 whole entry): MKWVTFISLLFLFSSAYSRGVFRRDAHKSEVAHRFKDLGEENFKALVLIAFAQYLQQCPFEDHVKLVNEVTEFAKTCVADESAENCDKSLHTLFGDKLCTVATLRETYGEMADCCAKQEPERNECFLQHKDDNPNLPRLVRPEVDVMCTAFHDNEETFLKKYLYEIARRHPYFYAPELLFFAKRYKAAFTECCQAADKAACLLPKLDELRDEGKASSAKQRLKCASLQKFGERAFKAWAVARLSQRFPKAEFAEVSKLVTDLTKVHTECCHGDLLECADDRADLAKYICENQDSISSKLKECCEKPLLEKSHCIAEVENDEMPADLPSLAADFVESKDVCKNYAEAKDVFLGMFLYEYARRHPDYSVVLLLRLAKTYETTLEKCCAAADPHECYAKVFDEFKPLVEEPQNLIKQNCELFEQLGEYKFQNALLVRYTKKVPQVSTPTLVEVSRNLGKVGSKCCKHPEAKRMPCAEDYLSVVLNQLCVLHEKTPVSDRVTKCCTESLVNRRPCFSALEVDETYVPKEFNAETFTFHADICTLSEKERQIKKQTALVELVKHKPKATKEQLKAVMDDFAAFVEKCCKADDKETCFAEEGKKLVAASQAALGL
smiles,measurement,setting,value
CC(=O)Nc1ccc(S(=O)(=O)Cc2nc3ccccc3n2Cc2ccc(F)cc2)cc1,Ka,Albumin [1],54300 M⁻¹
same,MIC,Staphylococcus aureus [2],4 µg/mL
same,inhibition,Calf thymus DNA [3],Active
same,MIC,Bacillus subtilis [4],16 µg/mL
same,Kq,Albumin [5],3.44 ×10¹² L/mol/s
same,Ratio,Staphylococcus aureus [6],2
same,MIC,Escherichia coli,32 µg/mL
same,deltaG,Albumin [7],-6.3991 kcal/mol
same,Kb,Albumin [8],41600 M⁻¹
same,Ratio,Staphylococcus aureus [9],2
same,KSV,Albumin [10],3.26 ×10⁴ L/mol
same,deltaG,Albumin [11],-6.1047 kcal/mol
same,MIC,Salmonella typhi [12],16 µg/mL
same,deltaH,Albumin [13],-0.4199 kcal/mol
same,Ka,Albumin [14],35800 M⁻¹
same,Activity,Calf thymus DNA [15],Dose-dependent effect
same,MIC,Pseudomonas aeruginosa [16],256 µg/mL
same,MIC,Cyberlindnera jadinii,16 µg/mL
same,KSV,Albumin [17],2.2 ×10⁴ L/mol
same,MIC,Bacillus,32 µg/mL
same,deltaG,Albumin [18],-5.81 kcal/mol
same,Kq,Albumin [19],2.86 ×10¹² L/mol/s
same,Ratio,Bacillus subtilis [20],2
same,Kq,Albumin [21],5.09 ×10¹² L/mol/s
same,MIC,Micrococcus luteus,64 µg/mL
same,Ratio,Pseudomonas aeruginosa [22],4
same,Kb,Albumin [23],78600 M⁻¹
same,Kb,Albumin [24],58400 M⁻¹
same,MIC,Pichia norvegensis,64 µg/mL
same,deltaS,Albumin [25],82.61 J/mol/K
same,K,Calf thymus DNA [26],1.26 ×10⁴ L/mol
same,MIC,Saccharomyces cerevisiae,64 µg/mL
same,MIC,Candida albicans,64 µg/mL
same,Activity,Albumin [27],Dose-dependent effect
same,KSV,Albumin [28],1.83 ×10⁴ L/mol
same,Activity,Calf thymus DNA [29],inactive
same,Activity,Calf thymus DNA [30],Active
same,Ka,Albumin [31],36900 M⁻¹
same,MIC,Staphylococcus aureus [32],16 µg/mL
same,Activity,Albumin [33],Active
same,MIC,Aspergillus flavus [34],64 µg/mL
CC(=O)Nc1ccc(S(=O)(=O)Cc2nc3ccccc3n2Cc2ccc(Cl)cc2Cl)cc1,Ka,Albumin [1],11100 M⁻¹
same,MIC,Staphylococcus aureus [2],64 µg/mL
same,inhibition,Calf thymus DNA [3],Active
same,MIC,Bacillus subtilis [4],16 µg/mL
same,Kq,Albumin [5],6.38 ×10¹² L/mol/s
same,MIC,Escherichia coli,8 µg/mL
same,deltaG,Albumin [7],-5.7639 kcal/mol
same,Kb,Albumin [8],42100 M⁻¹
same,KSV,Albumin [10],5.25 ×10⁴ L/mol
same,deltaG,Albumin [11],-5.2682 kcal/mol
same,MIC,Salmonella typhi [12],4 µg/mL
same,deltaH,Albumin [13],-0.196 kcal/mol
same,Ka,Albumin [14],10600 M⁻¹
same,Activity,Calf thymus DNA [15],Dose-dependent effect
same,MIC,Pseudomonas aeruginosa [16],16 µg/mL
same,Ratio,Aspergillus flavus [35],16
same,MIC,Cyberlindnera jadinii,128 µg/mL
same,KSV,Albumin [17],4.08 ×10⁴ L/mol
same,MIC,Bacillus,32 µg/mL
same,deltaG,Albumin [18],-5.0523 kcal/mol
same,Kq,Albumin [19],4.72 ×10¹² L/mol/s
same,Kq,Albumin [21],8.2 ×10¹² L/mol/s
same,MIC,Micrococcus luteus,128 µg/mL
same,Kb,Albumin [23],65600 M⁻¹
same,Kb,Albumin [24],59300 M⁻¹
same,MIC,Pichia norvegensis,512 µg/mL
same,deltaS,Albumin [25],74.429 J/mol/K
same,K,Calf thymus DNA [26],1.52 ×10⁴ L/mol
same,MIC,Saccharomyces cerevisiae,128 µg/mL
same,MIC,Candida albicans,512 µg/mL
same,Activity,Albumin [27],Dose-dependent effect
same,KSV,Albumin [28],3.02 ×10⁴ L/mol
same,Activity,Calf thymus DNA [29],inactive
same,Activity,Calf thymus DNA [30],Active
same,Ka,Albumin [31],10800 M⁻¹
same,MIC,Staphylococcus aureus [32],128 µg/mL
same,Activity,Albumin [33],Active
same,MIC,Aspergillus flavus [34],32 µg/mL
same,Ratio,Salmonella typhi [36],8

# — ChEMBL document CHEMBL4138085, “Design, synthesis and antimicrobial evaluation of novel benzimidazole-incorporated sulfonamide analogues” (Eur J Med Chem, 2017)
